Laboratory results from the RNAGym collection of RNA variant scans (doi:10.1126/science.aae0568).
This sample holds only a part of the variants without activity.

B1: tRNA (parent)
chain: GUUCCGUUGGCGUAAUGGUAACGCGUCUCCCUCCUAAGGAGAAGACUGCGGGUUCGAGUCCCGUACGGAACG

Variants of: B1
Assay: yeast fitness relative to wild type (ratio to wild type); higher = fitter; tRNA-Arg(CCU), competitive growth, 37 C, YPD
Summary of the method: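 Variants of the tRNA-Arg(CCU) gene were chemically synthesised with a 3% per-site mutation rate across 69 sites and placed at the native genomic locus in Saccharomyces cerevisiae. Six parallel replicates of the pooled strains were competed in YPD at 37°C for 24 hours, and gene amplicons from the start and end populations were read by 100-nucleotide paired-end sequencing. Darwinian fitness relative to wild type was derived from changes in genotype frequencies. Genotypes required ≥ 100 starting reads, and estimates < 0.5 were set to 0.5.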
With GUUGCGUUGGCGUAAUGGUAACACGUCUGCCUCCUACGGAGAAGACUGCGGGUUCGAGUCCCGUACGGAACG the yeast fitness was 0.651. Work on GUUGCGUUGGCGUAAUGCUAACGCGUCUCACUCCUAAGGAGAAGACUGCGGGUUCGAGUCCCGUACGGAACG yielded a yeast fitness of no more than 0.5. GUUGCGUUGGCGUAAUGCUAACGCGUCUCCCUGCUAAGGAAAAGACUGCGGGUUGGAGUCCCGUACGGAACG gave a yeast fitness of no more than 0.5. For GUUGCGUUGGCAUAAUGGUAACGCGUCUCCCUCCUAAGGAGAUGCCUGCGGGUUCGAGUCCCGUACCGAACG, the yeast fitness was no more than 0.5. In the case of GUUGCGUUGGCGUAAUGGUAACGCGUCUCCCUCCUAAAGAGAAGACUGCGGGUUUGAGUCCCGUACGGAACG, the yeast fitness is reported as no more than 0.5. In the case of GUUGCGUUGGCGUAAUGCUAACGCGUCUCCCUCCUAAGGAGAAGACUGCGGGUUCGAGUCCCGUACGCAACG, the yeast fitness is reported as 0.636. Variant GUUGCGUUGGCGUAAUGGUAACACGUCUGCCUCCUACGGAGAAGACUGCGGGUUCGAGUGCCGUACGGAACG has a yeast fitness of 0.808. Variant GUUGCGUUGGCGUAAUAGUAACGCGUCUCCCUCCUAAGGAGAAGACUGCGGGUUCGGGUCCCGUACGGAACG has a yeast fitness of no more than 0.5. Work on GUUGCGUUGGCGUAAUGGUAACGCCUCUCGCUCCUAAGGAGAAGACUGCGGGUUCGAGUCCCGUACGGAACG yielded a yeast fitness of 0.622. In the case of GUUGCGUUGGCGUAAUCGUAACGCGUCUCCCUGCUAAGGAGAAGACUGCGGGUUCGAGUCCCGUACGGAACG, the yeast fitness is reported as no more than 0.5. With GUUGCGUUGGCGUAAUGGUAACCCGUCUCCCUCCUAAGGAGAAGUCUGCGGGUUCGAGUCCCGUACGGAACG the yeast fitness was no more than 0.5. For GUUGCGUUGGCGUAAUCGUAACGCGUCUCCCUCCUAUGGAGAAGACUGCGGGUUCGAAUCACGUACGGAACG, the yeast fitness was no more than 0.5. In the case of GUUGCGUUGGCAUAAUGGUAACGCGACUCCCUCCUAAGGAGAAGACUGCGGGUUCGAGUCCCGUACGGAACG, the yeast fitness is reported as no more than 0.5. For GUUGCGUUGGCGUAAUAGUAACGCGUCACCGUCCUAAGGAGAAGACUGCGGGUUCGGGUCCUGUACGGAACG, the yeast fitness was no more than 0.5. GUUGCGUUGGCGUAAUGGUAACGCGUCUCCCUCCUAAGAAGAAGACUGCGGGUUCGAGUCCCGUUCGGAACG showed a yeast fitness of 0.576. In the case of GUUGCGUUGGCGUAAUGGUAACGCGUCUCCCUCCUAAGAAGAAGACUGCGGGUUCGAGUCCCGUCCGGAACG, the yeast fitness is reported as no more than 0.5. GUUGCGUUGGCGUAAUGGUAACCCGUCUUCCUCCUAAGGAGAAGACUGCGGGUUCGAGUCCCGUACGGAACG showed a yeast fitness of 0.501. With GUUGCGUUGGCAUAAUGGCAACGCGUCUGCCUCCUAAGGAGAAGACUGCGGGUUCGGGUCACGUCUGGAACG the yeast fitness was 0.634. For GUUGCGUUGGCGUAAUAGUAACGCGUCUCCCUCCUAAGGAGAAGACUGCGGGUUCGAGUCCCGUACGGAGCG, the yeast fitness was 0.567. Work on GUUGCGUUGGCGUAAUAGUAACGCGUCUCCCUCCUAAGGAGAAGACUGCGAGUUCGAGUCCCGUAUGGAACG yielded a yeast fitness of no more than 0.5. GUUGCGUUGGCUUCAUGGUAACGCGUCUCCCUCCUAAGGAGAAGACUGUGGGUUCGAGUCCCGUUCGGAACG gave a yeast fitness of no more than 0.5. GUUGCGUUGGCGUAAUGGUAACGCGUCUCCCUCCUAAGGAGAAACCUGCGGGUUCGAGUCCCGUACGGAACG gave a yeast fitness of no more than 0.5. For GUUGCGUUGGCGUAAUGGUAACGCAUCUCCCUCCUAAGGAGAAGACUGCGGGUGCGAGUCCCGUACGGAACG, the yeast fitness was no more than 0.5. GUUGCGUUGGCGUAAUGGUAACCCGUCUCCCUCCUAAGGAGAAGACUGCGGGUUCGAGUCUCGUACGGAACG gave a yeast fitness of no more than 0.5. For GUUGCGUUGGCGUAAUAGUAACGCGUCUUCCUCCUAAGGAGAAGACUGCGGGUUCGAGUCCCGUAUGGAACG, the yeast fitness was no more than 0.5. GUUGCGUUGGCGUAAUGGUAACACGUCUGCCUCCUACGGAGAAGACUGCGGGUUCGAGUCGCGUACGGAACG showed a yeast fitness of no more than 0.5. GUUGCGUUGGCAUAAUGGUAACGUGUCUCCCUCCUAAGGAGAAGACUGCGGGUUCGAGUCCCGUACGGAACG showed a yeast fitness of no more than 0.5. With GUUGCGUUGGCGUAAUGGUAACCCGUCUCCCUCCUAAGGAGAAGACUGCGGGUUCGAGUGCCGUACGGAACG the yeast fitness was no more than 0.5. With GUUGCGUUGGCGUAAUGGUAACGCGUCUCCCUCCUAAGGAGAACACUGCGGGUUCGAGUCCCGUACGGAACG the yeast fitness was 0.826. GUUGCGUUGGCGUAAUGGUAACGCGUCUCCCUCCUAAGGAGAAAACUGCGGGUUCGAGUCCCGUACGGAACG showed a yeast fitness of 0.726. Variant GUUGCGUUGGCGUAAUGGUAACGCAUCUCCCUCCUAAGGAGAAGACUGCGGGUUCGAGUGCGGUACGGAACG has a yeast fitness of 0.57. GUUGCGUUGGCGUAAUGGUAACCCGUCUCCCUCCUAAGGAGAAGACUGCGGGUUCCAGUCCCGUACGGAACG showed a yeast fitness of no more than 0.5. In the case of GUUGCGUUGUCGUAAUGGUUACGCGUCUCCCUCGUAGGGAGAAGACUGCGGGUUCGAGUCCCGUAUGGAACG, the yeast fitness is reported as no more than 0.5. Work on GUUGCGUUGGCGUAAUGGUAACCCGUCUCCCUCCUAAGGAGAAGACUGCGGGUUCGAGUCCCGUACCGAACG yielded a yeast fitness of no more than 0.5. GUUGCGUUGGCGUAAUGGUAACGCGUCUCCCUCCUAAGAAGAAGACUGCGGGAUCGAGUCCCGUACGGAACG gave a yeast fitness of no more than 0.5. Variant GUUGCGUUGGCGUAAUGGUAACACGUCUCCCUCCUGAGGAGAAGACUGCGGGUUCGAGUCCCGUACGUAACG has a yeast fitness of no more than 0.5. GUUGCGUUGGCAUAAUGGUAACGCGUCUCCCUCCUAAGGAGAAGACUGCGGGUUCGAGUCCCGUAGGGAACG gave a yeast fitness of 0.503.
